Broadly, the IC50 is the concentration at which inhibition is half-maximal. A higher IC50 goes with weaker potency in that assay.

SMILES strings stand for the structures. Structures can show the parent of a compound that is named as a salt. Where only a bound is given, the exact number is not on record here.

One test relates to K562. Description: Cytotoxicity against human K562 cells after 72 hrs by MTT assay. The class given is functional, cell-based. The note with it: K562, 72 h. Summed up:
(§1)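 Cells were checked for viability by Trypan blue counting, then plated at 8000 cells/well and exposed to test solution for 72 h. MTT reagents were then added, followed by a further 10 h incubation. Absorbance was read at 570 nm and IC50 reported in μM. Doxorubicin was the positive control.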

Another test concerns HL-60. Briefly: Cytotoxicity against human HL60 cells after 72 hrs by MTT assay. To be noted: HL-60, 72 h. The class given is functional, cell-based. Summed up: as §1
On the technique in general: Tetrazolium dyes change colour on reduction, which living cells bring about.

The next test deals with PC-3. Description: Cytotoxicity against human PC3 cells after 72 hrs by SRB assay. To be noted: PC-3, 72 h. On the technique in general: In SRB staining, fixed cells bind dye roughly in proportion to their protein.
Another test has as its system HCT-116. Briefly: Cytotoxicity against human HCT116 cells after 72 hrs by SRB assay. To be noted: HCT-116, 72 h.
For the next test, the system named is MGC-803. Briefly: Cytotoxicity against human MGC803 cells after 72 hrs by SRB assay. The note with it: MGC-803, 72 h.
The test system of another test is SH-SY5Y. Description: Cytotoxicity against human SH-SY5Y cells after 72 hrs by SRB assay.

For the compound `CO[C@@H](CC(Nc1ccccc1)=C1C(=O)NC(=C(C)C)C1=O)C[C@H](C)O`, the IC50 in the test with K562, with HL-60, with PC-3, in the test on HCT-116, in the test with MGC-803 and in the test on SH-SY5Y was above 30 µM each time.
`CO[C@H](CC(Nc1ccccc1)=C1C(=O)NC(=C(C)C)C1=O)C[C@H](C)O`: the concentration for half-maximal inhibition (IC50) in the test on K562 is 4.1 µM; in the test on HL-60, 2.8 µM; with PC-3, 13 µM; with HCT-116, 11 µM; in the test with MGC-803 it was 19 µM; in the test with SH-SY5Y, 12 µM.
As for `COc1cccc2c1C(=O)c1c(O)c3c(c(O)c1C2=O)C[C@@](O)(C(=O)CO)C[C@@H]3O[C@H]1C[C@H](N)[C@H](O)[C@H](C)O1` [DOXORUBICIN HYDROCHLORIDE], it took 1 µM to reach half-maximal inhibition in the test with PC-3 (IC50).
For `CC(C)=C1NC(=O)C(=C(C[C@@H](C[C@H](C)O)Nc2ccccc2)Nc2ccccc2)C1=O`, the IC50 in the test with K562 is 6.8 µM; with HL-60, 7.8 µM; in the test with PC-3 it was above 30 µM; in the test with HCT-116 it was above 30 µM; with MGC-803, above 30 µM; with SH-SY5Y, above 30 µM.
With `CC(C)=C1NC(=O)C(=C(C[C@H](C[C@H](C)O)Nc2ccccc2)Nc2ccccc2)C1=O`, the IC50 in the test on K562 was 5.9 µM; in the test with HL-60, 7.5 µM; in the test on PC-3, 18 µM; in the test with HCT-116 it was 14 µM; in the test on MGC-803, above 30 µM; in the test on SH-SY5Y it was above 30 µM.
For `CC(C)=C1NC(=O)C(=C2C=CC[C@H](C)O2)C1=O`, the IC50 in the test on K562 came out at 4.5 µM; with HL-60, 6.6 µM; in the test with PC-3 it was 11 µM; with HCT-116, 12 µM; in the test with MGC-803 it was 22 µM; in the test with SH-SY5Y it was 15 µM.

Source of the values: ChEMBL document CHEMBL4145647, “Aniline-Tetramic Acids from the Deep-Sea-Derived Fungus Cladosporium sphaerospermum L3P3 Cultured with the HDAC Inhibitor SAHA” (J Nat Prod, 2018).
